APJ antag = antagonists of human APJ apelin receptor; P35414; CHO-K1 APJ beta-arrestin complementation, luminescence; inhibition, % at 20 µM; actives 0.32% (n = 330,000);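 active = inhibition above about 40% at 20 µM, limit read from the data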;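 note: cells challenged with 10 nM apelin-13 agonist together with compound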
APJ ag = agonists of human APJ apelin receptor | activation, % at 20 µM | CHO-K1 APJ PathHunter beta-arrestin, luminescence; 0% DMSO wells, 100% apelin | actives 0.11% (n = 330,000) | P35414;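 active = activation more than six SD over the plate average, tested at 20 µM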
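Assay system: CHO-K1 APJ beta-arrestin complementation cell line / Compound: single test compound dose, 20 µM final, 1% DMSO / Times: overnight seeding, 90 min compound at 25 °C, 1 h detection / Technique: beta-gal luminescence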
B2AR ag = human beta-2 adrenergic receptor agonism by FAP; P07550; Am2.2-beta2AR cells, FAP receptor internalization, flow cytometry; response, % (no concentration beside the values); actives 0.43% (n = 340,000); AID 504454;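 active = response above a set limit, near 3 SD of response in nonfluorescent compounds, cut at about 42% in these data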
CXCR6 block = CXCR6 (human) receptor inhibition; CHO-K1 PathHunter CXCR6 beta-arrestin, luminescence; inhibition, % at 20 µM; actives 0.36% (n = 360,000); in the data active = inhibition above about 34%, passing the limit was not always enough;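 note: antagonist mode with CXCL16 agonist at 10 nM final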
Target sequence (O00574 whole entry, looked up): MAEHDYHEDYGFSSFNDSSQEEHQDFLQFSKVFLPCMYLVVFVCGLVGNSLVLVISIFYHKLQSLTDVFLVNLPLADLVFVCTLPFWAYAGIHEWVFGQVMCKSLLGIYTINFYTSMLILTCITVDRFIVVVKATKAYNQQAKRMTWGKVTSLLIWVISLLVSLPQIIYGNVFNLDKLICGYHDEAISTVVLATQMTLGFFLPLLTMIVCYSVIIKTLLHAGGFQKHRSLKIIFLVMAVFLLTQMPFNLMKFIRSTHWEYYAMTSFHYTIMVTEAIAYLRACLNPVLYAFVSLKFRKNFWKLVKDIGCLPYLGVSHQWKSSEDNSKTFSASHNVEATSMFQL
CCR6 antagonist = antagonists of human CCR6 receptor; CHO-K1 CCR6 PathHunter beta-arrestin, luminescence, CCL20-stimulated; actives 0.49% (n = 340,000); P51684; inhibition, % at 20 µM; AID 493098;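 active = compounds whose inhibition of the agonist-driven luminescence signal at 20 µM reaches about 50%, limit read from the data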;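 note: cells stimulated with CCL20 at 14 nM final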
EBI2 antag = antagonists of human EBI2 receptor. inhibition, % at 5 µM. AID 651636. P32249. EBI2 beta-arrestin recruitment, luminescence, 7a,25-OHC stimulated. actives 0.81% (n = 360,000); in the data active = inhibition above about 38%;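 note: enzyme fragment complementation signal reports receptor beta-arrestin coupling in cells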
APJ ag confirm = APJ receptor agonism confirmation; shares compounds with APJ ag; CHO-K1 APJ PathHunter beta-arrestin, luminescence; activation, % at 20 µM; actives 10% (n = 310); AID 2764;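 active = activation above 40%, taking the highest of four retests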
A number is an active result; – = inactive; · = not tested or not shown. Hits are enriched below; roughly 1.8% of the tested compounds scored in any of these assays.

SMILES	APJ antag	APJ ag	B2AR ag	CXCR6 block	CCR6 antagonist	EBI2 antag	APJ ag confirm
O=c1oc(-c2ccccc2F)nc2c1cnn2-c1ccccc1	–	–	–	–	52	–	·
C#CCOc1ccc(/C=C2\SC(=S)N(Cc3cccnc3)C2=O)cc1	–	–	–	–	–	–	·
c1ccc2nc(NN=C3CCCCC3)ccc2c1	·	·	–	35	78	–	·
COc1cc(CNC(=O)OCC(C)C)cc(OC)c1OC	–	18.4	–	–	–	–	–
O=C(C(=Cc1ccccc1)CN1CCCCC1)c1ccccc1	·	·	49	–	–	–	·
COc1ccc(-c2ccc3c(c2)O[C@@H](CN(C)C(=O)c2ccccc2F)[C@@H](C)CN([C@@H](C)CO)S3(=O)=O)cc1	·	·	·	–	·	–	·
COC(=O)c1ccccc1S(=O)(=O)N1CCC(C(=O)NCc2ccccn2)CC1	·	·	·	–	·	–	·
COc1ccc(NC2CCCN(C(=O)COc3ccc(C(C)=O)cc3)C2)cc1 (centres undefined)	·	·	·	–	·	–	·
O=C(/C=C/c1ccc(O)c(O)c1)c1ccc(S(=O)(=O)N2CCCCCC2)cc1	42	–	–	–	63	–	·
CC1(C)C2CC=C(/C=N/NC(=S)Nc3cccnc3)C1C2 (centres undefined)	–	–	–	–	–	–	·
CCC(=O)N(c1nnc(SCC(=O)NN2C(=O)NC3(CCCCC3)C2=O)s1)C1CC1	–	–	–	–	–	–	·
CCn1cc(C=C2C(=O)c3ccccc3C2=O)c2ccccc21	·	·	–	–	51	–	·
CCCCC1=CC2=CC(=O)C(C)(OC(=O)CC)C(=O)C2=CN1c1ccccc1 (centres undefined)	–	74.6	–	–	–	–	–
CCc1nnc(NC(=O)CSc2nc3cccnc3n2C2CCCCC2)s1	–	52.9	–	–	–	–	62.0
COc1ccc(-n2nnnc2C(c2cccc(OC)c2OC)N2CCN(C/C=C/c3ccccc3)CC2)cc1 (centres undefined)	·	·	·	–	·	–	·
CC(=O)Nc1ccc(OCC(=O)Nc2ccc(Cl)c(S(=O)(=O)N3CCOCC3)c2)cc1	–	17.3	·	–	·	–	–
Oc1ccc(N=Nc2ccc3c(c2)OCO3)c2ccccc12	58	–	·	·	·	·	·
O=C(CCCOC(=O)c1ccc(O)cc1O)c1ccc(Br)cc1	–	–	–	–	–	–	·
Cc1noc2ncnc(Oc3cc(Cl)ccc3Cl)c12	–	–	–	–	–	–	·
COc1ccc2nc(Cl)cc(Cl)c2c1	–	–	–	–	–	–	·
CCOC(=O)C1=CCC(c2cccn2C(=O)OC(C)(C)C)N(S(=O)(=O)c2ccc(C)cc2)C1 (centres undefined)	·	·	·	–	·	–	·
Cc1ccc(S(=O)(=O)N2CCOCC2)cc1NC(=O)COC(=O)CCc1c[nH]c2ccccc12	–	–	–	–	–	–	·
CCSC1=NC(C)(C)C=C(/C=C/c2ccc(Cl)cc2Cl)N1	–	–	–	–	66	–	·
O=C(CNc1ccc(Cl)cc1)c1ccc(Br)cc1	83	–	–	–	62	–	·
Clc1ccc2c(N/N=C/c3cccc(Br)c3)ccnc2c1	·	·	46	–	–	–	·
SMILES	APJ antag	APJ ag	B2AR ag	CXCR6 block	CCR6 antagonist	EBI2 antag	APJ ag confirm
COc1cccc(CN2CCN(C(=O)c3cccc(OC)c3)CC2)c1	–	–	–	–	–	–	·
COC(=O)c1cc(=O)n(CCc2ccccc2)c(=Nc2ccc(F)cc2)s1	–	–	–	–	–	–	·
COc1ccc([C@H]2CC(=O)C=C(c3cc4ccccc4s3)C2)cc1	–	–	–	–	–	63	·
Cc1ccc(C(C)C)c(Oc2cnccn2)c1	–	–	–	–	–	–	·
COc1ccc(/C(C)=N/Nc2ncc(Cl)cc2Cl)c(O)c1	–	–	–	–	–	43	·
CC(C)(C)OC(=O)N[C@@H](Cc1ccccc1)C(=O)N1CCC(C(=O)N[C@@H](Cc2c[nH]c3ccccc23)C(=O)O)CC1	–	–	–	–	–	–	·
C[C@@H](C(=O)NCCc1c[nH]c2ccccc12)[C@@H]1C[C@@]1(C)[C@@H](NC(=O)OCc1ccccc1)c1ccccc1	–	–	–	–	–	75	·
COC1(C)CC2C(CC1OC(=O)c1cc([N+](=O)[O-])cc([N+](=O)[O-])c1)C2(C)C (centres undefined)	–	13.5	–	–	–	–	–
COc1cc(CN2CCNC(=O)C2CC(=O)N2CCCN(C(C)=O)CC2)cc(OC)c1 (centres undefined)	–	–	–	–	–	–	·
CN1CCN(S(=O)(=O)c2ccc(NC(=S)NC(=O)c3ccc(Cl)cc3)cc2)CC1	·	·	–	–	–	–	·
CC[n+]1c(/C=C/N(C)c2ccccc2)n(-c2ccccc2)c2ccc(-c3nc4ccccc4s3)cc21	–	26.0	–	–	–	–	–
COC(=O)c1cc2ccc(OC)c(OC)c2c(=O)s1	–	–	50	–	–	–	·
CC(C)C1OC(c2cccc(NC(=O)c3cccs3)c2)OCC1(C)C (centres undefined)	–	–	–	–	–	–	·
Cc1cccc(/C(N)=N/OC(=O)c2cccc3ccccc23)c1	–	36.5	–	–	·	–	–
CCOc1cc2[nH]c(=S)n(CCC(=O)N3CCc4ccccc4C3)c(=O)c2cc1OCC	–	52.7	–	–	–	–	47.5
CCN(CC)C(=O)c1cccc(-c2csc(C(C)(O)c3ccncc3)n2)c1 (centres undefined)	·	·	·	–	·	–	·
Cc1ccc(-c2nn(-c3ccccc3)cc2/C=C/C(=O)OCC(=O)NC2CC2)o1	–	12.1	–	–	–	–	–
O=C(COC(=O)CCS(=O)(=O)c1ccc(F)cc1)NC1CCCCC1	–	–	–	–	–	–	·
Cc1ccc(S(=O)(=O)N2CCOCC2)cc1C(=O)OCC(=O)NC1CC1	–	–	–	–	–	–	·
CC(Oc1ccccc1)C(=O)N1CCC2(CC1)Oc1ccc(F)cc1C(=O)C21CC(c2cccnc2)=NO1 (centres undefined)	–	–	–	–	–	42	·
COc1ccc(CCC(C)NCc2cccc(Br)c2)cc1 (centres undefined)	–	–	–	–	–	–	·
COc1ccc(C)cc1S(=O)(=O)N(C)CC(=O)NCc1ccco1	–	25.4	–	–	–	–	–
Cn1cnnc1SCC(=O)NC1CCCC1	–	–	–	–	–	–	·
CN(C)/C=N/C(=S)Nc1ccccc1F	–	–	51	–	–	–	·
Cc1ccc(-c2nn(-c3ccccc3)cc2/C=N/NC(=O)c2ccc(Br)o2)cc1	–	12.5	–	–	–	–	–
